In ChEMBL document CHEMBL5046221, “Identification of Pyrimidine-Based Lead Compounds for Understudied Kinases Implicated in Driving Neurodegeneration” (J Med Chem, 2022):

What was measured:
[1] = molecular target: T1, Macrophage colony-stimulating factor 1 receptor (Homo sapiens, UniProt P07333); test: Inhibition of recombinant human FMS (538 to end residues) using KKKSPGEYVNIEFG as substrate measured after 40 mins in presence of [gamma33P]ATP by radiometric scintillation counting method
In short: (§1)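 Eurofins radiometric kinase assay run at ATP equal to Km for each kinase. 9-point dose–response in duplicate gives the IC50.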

[2] = molecular target: T2, Serine/threonine-protein kinase 17A (Homo sapiens, UniProt Q9UEE5); test: Displacement of tracer K9 from NLuc fused DRAK1 (unknown origin) expressed in HEK293 cells by NanoBRET assay; assay type: cell-based
T2 sequence (Q9UEE5 whole entry): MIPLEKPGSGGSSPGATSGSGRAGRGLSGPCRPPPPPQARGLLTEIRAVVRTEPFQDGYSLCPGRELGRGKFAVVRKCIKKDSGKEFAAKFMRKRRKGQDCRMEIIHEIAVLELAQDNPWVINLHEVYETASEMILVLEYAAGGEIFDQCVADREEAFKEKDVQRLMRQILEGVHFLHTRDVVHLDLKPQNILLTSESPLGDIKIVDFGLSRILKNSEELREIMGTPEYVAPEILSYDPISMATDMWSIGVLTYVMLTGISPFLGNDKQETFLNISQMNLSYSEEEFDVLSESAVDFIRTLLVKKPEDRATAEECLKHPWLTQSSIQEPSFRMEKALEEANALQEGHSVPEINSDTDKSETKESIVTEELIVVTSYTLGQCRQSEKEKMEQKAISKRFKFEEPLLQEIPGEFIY

[3] = molecular target: MAP/microtubule affinity-regulating kinase 3 (Homo sapiens, UniProt P27448); test: Displacement of tracer K9 from NLuc fused MARK3 (unknown origin) expressed in HEK293 cells by NanoBRET assay; assay type: cell-based
Sequence of MAP/microtubule affinity-regulating kinase 3 (P27448 whole entry, the tested form may be a part): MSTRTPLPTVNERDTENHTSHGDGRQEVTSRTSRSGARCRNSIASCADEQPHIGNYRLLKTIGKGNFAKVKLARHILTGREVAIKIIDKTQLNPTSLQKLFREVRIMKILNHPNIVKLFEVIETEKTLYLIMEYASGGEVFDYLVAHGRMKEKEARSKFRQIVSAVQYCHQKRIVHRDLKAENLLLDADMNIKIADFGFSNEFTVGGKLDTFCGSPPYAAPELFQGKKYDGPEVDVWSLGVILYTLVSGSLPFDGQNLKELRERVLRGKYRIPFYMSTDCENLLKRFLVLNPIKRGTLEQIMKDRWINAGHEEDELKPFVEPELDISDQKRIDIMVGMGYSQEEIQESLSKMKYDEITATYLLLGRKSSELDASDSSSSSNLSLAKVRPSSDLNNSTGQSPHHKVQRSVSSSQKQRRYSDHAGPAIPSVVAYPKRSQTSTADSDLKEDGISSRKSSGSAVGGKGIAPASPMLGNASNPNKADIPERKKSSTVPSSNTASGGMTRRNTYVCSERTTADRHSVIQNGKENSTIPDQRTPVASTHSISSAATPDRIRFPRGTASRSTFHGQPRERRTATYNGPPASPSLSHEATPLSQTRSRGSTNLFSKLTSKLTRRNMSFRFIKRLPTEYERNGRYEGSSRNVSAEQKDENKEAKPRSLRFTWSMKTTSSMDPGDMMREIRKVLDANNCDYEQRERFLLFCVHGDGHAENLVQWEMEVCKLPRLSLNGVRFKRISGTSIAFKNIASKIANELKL

[4] = molecular target: T3, MAP/microtubule affinity-regulating kinase 4 (Homo sapiens, UniProt Q96L34); test: Displacement of tracer K5 from NLuc fused MARK4 (unknown origin) expressed in HEK293 cells by NanoBRET assay; assay type: cell-based
T3 sequence (Q96L34 whole entry): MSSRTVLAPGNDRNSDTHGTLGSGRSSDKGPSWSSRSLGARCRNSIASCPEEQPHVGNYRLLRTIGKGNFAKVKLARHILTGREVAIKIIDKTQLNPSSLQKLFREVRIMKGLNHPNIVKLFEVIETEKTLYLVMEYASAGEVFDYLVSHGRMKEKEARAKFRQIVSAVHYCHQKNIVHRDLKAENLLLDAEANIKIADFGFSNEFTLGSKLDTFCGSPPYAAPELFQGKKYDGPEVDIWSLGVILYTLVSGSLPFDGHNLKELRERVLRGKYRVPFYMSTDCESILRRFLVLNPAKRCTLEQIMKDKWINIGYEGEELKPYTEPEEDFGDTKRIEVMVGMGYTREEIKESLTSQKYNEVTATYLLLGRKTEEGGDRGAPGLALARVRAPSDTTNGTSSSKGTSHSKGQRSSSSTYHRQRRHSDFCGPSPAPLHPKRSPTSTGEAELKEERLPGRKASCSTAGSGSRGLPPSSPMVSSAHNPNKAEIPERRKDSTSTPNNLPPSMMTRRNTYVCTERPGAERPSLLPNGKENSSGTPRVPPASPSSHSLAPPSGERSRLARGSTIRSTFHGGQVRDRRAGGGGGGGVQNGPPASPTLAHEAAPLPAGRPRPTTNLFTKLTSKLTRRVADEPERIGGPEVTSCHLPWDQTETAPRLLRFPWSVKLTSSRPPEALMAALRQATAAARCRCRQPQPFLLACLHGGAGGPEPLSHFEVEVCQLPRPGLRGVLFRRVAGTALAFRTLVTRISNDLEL

[5] = molecular target: T4, Serine/threonine-protein kinase TBK1 (Homo sapiens, UniProt Q9UHD2); test: Displacement of tracer K5 from NLuc fused TBK1 (unknown origin) expressed in HEK293 cells by NanoBRET assay; assay type: cell-based
T4 sequence (Q9UHD2 whole entry): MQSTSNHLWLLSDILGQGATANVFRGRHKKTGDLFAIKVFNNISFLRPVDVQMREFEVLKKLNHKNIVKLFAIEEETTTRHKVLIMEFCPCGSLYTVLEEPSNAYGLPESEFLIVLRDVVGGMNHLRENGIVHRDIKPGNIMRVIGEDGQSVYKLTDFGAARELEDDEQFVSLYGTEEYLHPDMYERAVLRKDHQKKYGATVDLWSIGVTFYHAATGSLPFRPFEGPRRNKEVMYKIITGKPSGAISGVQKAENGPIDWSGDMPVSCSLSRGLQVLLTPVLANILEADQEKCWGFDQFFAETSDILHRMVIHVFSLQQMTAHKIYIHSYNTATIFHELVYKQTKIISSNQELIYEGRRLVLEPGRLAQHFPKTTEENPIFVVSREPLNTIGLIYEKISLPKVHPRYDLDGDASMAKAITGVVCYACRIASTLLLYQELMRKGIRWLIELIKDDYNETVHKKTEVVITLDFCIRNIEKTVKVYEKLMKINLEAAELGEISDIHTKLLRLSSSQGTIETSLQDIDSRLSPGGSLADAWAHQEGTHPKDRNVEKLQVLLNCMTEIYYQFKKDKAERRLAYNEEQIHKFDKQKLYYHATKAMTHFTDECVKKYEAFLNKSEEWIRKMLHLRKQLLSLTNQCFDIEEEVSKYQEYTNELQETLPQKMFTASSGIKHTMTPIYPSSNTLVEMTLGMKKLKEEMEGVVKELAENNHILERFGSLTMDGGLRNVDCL
In short: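 HEK293 cells grown in DMEM with 10% FBS at 37 °C, 5% CO2. NanoBRET assay run in dose–response per manufacturer's protocol with tracer K-5 at 0.5 μM. SEM calculated for assays run more than once.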

[6] = molecular target: T5, Non-receptor tyrosine-protein kinase TYK2 (Homo sapiens, UniProt P29597); test: Inhibition of human TYK2 (875 to end residues) using GGMEDIYFEFMGGKKK as substrate measured after 40 mins in presence of [gamma33P]ATP by radiometric scintillation counting method
T5 sequence (P29597 whole entry): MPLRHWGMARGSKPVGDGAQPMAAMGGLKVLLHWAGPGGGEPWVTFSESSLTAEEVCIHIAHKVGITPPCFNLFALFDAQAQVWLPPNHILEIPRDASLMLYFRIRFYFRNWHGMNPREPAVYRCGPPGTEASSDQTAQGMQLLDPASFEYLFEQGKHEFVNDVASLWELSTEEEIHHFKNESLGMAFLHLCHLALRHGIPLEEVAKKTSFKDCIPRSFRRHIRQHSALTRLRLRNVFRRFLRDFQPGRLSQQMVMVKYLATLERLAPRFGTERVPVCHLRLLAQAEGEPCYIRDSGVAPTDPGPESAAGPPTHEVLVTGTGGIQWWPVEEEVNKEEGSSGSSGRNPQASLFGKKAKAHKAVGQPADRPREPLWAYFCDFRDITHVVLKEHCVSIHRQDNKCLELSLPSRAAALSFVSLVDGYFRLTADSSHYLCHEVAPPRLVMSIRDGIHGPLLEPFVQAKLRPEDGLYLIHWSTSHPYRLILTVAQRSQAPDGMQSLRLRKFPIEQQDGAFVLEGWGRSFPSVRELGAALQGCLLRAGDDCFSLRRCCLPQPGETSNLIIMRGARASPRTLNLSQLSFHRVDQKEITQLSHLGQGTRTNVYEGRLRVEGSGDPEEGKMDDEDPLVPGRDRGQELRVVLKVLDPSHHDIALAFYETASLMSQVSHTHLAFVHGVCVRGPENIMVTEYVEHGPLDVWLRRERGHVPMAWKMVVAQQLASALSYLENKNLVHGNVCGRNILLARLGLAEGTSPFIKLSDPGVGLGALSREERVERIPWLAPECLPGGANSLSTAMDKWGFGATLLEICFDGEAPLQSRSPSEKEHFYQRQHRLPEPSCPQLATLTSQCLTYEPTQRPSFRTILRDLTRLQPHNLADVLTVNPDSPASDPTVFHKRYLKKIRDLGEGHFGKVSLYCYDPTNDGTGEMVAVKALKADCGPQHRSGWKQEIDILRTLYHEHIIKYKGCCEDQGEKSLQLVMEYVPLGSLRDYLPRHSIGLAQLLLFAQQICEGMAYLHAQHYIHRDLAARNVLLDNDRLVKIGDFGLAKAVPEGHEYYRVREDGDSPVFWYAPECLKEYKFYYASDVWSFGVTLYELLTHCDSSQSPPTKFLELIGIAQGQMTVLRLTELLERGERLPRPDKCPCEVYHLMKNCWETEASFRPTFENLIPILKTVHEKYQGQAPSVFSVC
In short: (§2)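 Eurofins radiometric enzymatic assay with ATP at Km for each kinase. IC50 was derived from a 9-point dose–response curve run in duplicate.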

[7] = Inhibition of human TTBK1 (1 to 479 residues) using Casein as substrate measured after 40 mins in presence of [gamma33P]ATP by scintillation counting method; in short: as §1
[8] = molecular target: Receptor tyrosine-protein kinase erbB-2 (Homo sapiens, UniProt P04626); test: Inhibition of recombinant human ERBB2 (676 to 1255 residues) using poly(Glu:Tyr) as substrate incubated for 40 mins in presence of [gamma-33P-ATP] by radiometric scintillation assay; in short: as §2
[9] = molecular target: T1, Macrophage colony-stimulating factor 1 receptor; test: Inhibition of NanoLuc-fused CSF1R (unknown origin) expressed in HEK293 cells incubated for 2 hrs by NanoBRET assay; assay type: cell-based
[10] = molecular target: T5, Non-receptor tyrosine-protein kinase TYK2; test: Inhibition of NanoLuc-fused TYK2 (unknown origin) expressed in HEK293 cells incubated for 2 hrs by NanoBRET assay; assay type: cell-based
In short: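 Cellular NanoBRET target-engagement assays were run by Carna Biosciences to the manufacturer's protocol. Dose–response was in singlicate, with compounds tested at concentrations up to 10 μM.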

[11] = Kinetic solubility of compound in PBS at pH 7.4 incubated for 24 hrs by chemiluminscent nitrogen detection method; assay type: physicochemical; details: buffer, pH 7.4, 24 h
In short: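 Filtrates were quantified by total chemiluminescent nitrogen determination against a calibration curve, with correction for background nitrogen from DMSO and medium.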

[12] = Effective permeability in PBS at 7.4 incubated for 5 hrs by PAMPA analysis; assay type: ADME; details: pH 7.4, 5 h
In short: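 PAMPA: DMSO stocks were diluted in PBS pH 7.4 and placed in the donor compartment, with PBS pH 7.4 in the acceptor, for 5 h. Both compartments were quantified by CLND against a calibration curve, with background nitrogen correction. Effective permeability was calculated from donor and acceptor concentrations using measured rather than assumed solubility.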

[13] = molecular target: Tyrosine-protein kinase JAK2 (Homo sapiens) (UniProt O60674); test: Inhibition of recombinant human JAK2 (808 to end residues) using KTFCGTPEYLAPEVRREPRILSEEEQEMFRDFDYIADWC as substrate at 1 uM incubated for 40 mins in presence of [gamma-33P-ATP] by radiometric scintillation assay relative to control
Sequence of Tyrosine-protein kinase JAK2 (Homo sapiens) (O60674 whole entry): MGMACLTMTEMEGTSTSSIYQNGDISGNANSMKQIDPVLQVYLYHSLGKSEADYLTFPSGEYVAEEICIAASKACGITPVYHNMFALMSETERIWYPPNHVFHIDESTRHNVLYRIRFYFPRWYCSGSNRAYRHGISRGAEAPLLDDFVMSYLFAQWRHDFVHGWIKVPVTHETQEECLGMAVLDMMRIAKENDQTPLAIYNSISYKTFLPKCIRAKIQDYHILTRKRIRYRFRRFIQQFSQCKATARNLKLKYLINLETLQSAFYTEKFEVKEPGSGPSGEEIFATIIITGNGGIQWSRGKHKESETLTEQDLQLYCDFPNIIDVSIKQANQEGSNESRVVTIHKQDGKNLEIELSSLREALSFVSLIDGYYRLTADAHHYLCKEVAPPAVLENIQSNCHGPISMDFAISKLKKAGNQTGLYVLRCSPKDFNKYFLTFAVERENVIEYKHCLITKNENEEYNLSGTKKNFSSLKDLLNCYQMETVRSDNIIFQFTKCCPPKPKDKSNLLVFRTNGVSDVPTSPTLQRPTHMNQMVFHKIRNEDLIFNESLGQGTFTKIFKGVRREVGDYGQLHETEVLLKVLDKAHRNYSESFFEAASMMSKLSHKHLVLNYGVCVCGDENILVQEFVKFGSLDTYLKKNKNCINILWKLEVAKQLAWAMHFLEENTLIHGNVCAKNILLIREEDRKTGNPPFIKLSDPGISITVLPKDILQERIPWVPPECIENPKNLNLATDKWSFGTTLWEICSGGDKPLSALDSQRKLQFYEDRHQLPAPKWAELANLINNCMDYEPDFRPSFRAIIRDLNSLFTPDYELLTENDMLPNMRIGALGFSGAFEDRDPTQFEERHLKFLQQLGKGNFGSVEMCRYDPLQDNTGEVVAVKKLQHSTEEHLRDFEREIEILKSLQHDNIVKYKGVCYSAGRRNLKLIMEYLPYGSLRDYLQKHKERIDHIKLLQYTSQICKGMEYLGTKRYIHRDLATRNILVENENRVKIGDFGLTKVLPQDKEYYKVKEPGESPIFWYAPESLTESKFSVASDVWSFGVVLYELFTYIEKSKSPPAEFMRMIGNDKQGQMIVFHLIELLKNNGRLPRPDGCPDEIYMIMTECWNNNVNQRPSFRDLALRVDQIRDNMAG
In short: (§3)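 Eurofins radiometric kinase assay with ATP at Km for each kinase. Compound was tested at a single 1 μM concentration in duplicate, and the result is reported as percent of control.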

[14] = molecular target: MAP kinase-interacting serine/threonine-protein kinase 2 (Homo sapiens, UniProt Q9HBH9); test: Inhibition of full length recombinant human MKNK2 using myelin basic protein as substrate incubated for 40 mins in presence of [gamma-33P-ATP] by radiometric scintillation assay; in short: as §1
Sequence of MAP kinase-interacting serine/threonine-protein kinase 2 (Q9HBH9 whole entry): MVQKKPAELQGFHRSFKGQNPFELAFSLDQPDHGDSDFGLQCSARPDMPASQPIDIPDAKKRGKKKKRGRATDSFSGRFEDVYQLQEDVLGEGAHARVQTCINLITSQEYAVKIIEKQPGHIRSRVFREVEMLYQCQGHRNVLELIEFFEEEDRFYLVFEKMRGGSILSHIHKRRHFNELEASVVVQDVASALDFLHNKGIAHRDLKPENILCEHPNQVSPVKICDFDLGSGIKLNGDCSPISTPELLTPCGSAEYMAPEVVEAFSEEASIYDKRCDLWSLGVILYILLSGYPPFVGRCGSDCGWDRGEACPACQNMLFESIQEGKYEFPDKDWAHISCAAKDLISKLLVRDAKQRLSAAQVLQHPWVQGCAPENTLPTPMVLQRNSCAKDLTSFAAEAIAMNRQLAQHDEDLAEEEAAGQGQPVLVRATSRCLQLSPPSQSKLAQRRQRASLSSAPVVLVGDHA

[15] = molecular target: Serine/threonine-protein kinase 32B (Homo sapiens, UniProt Q9NY57); test: Inhibition of full length recombinant human YANK2 using casein as substrate incubated for 120 mins in presence of [gamma-33P-ATP] by radiometric scintillation assay; in short: as §2
Sequence of Serine/threonine-protein kinase 32B (Q9NY57 whole entry): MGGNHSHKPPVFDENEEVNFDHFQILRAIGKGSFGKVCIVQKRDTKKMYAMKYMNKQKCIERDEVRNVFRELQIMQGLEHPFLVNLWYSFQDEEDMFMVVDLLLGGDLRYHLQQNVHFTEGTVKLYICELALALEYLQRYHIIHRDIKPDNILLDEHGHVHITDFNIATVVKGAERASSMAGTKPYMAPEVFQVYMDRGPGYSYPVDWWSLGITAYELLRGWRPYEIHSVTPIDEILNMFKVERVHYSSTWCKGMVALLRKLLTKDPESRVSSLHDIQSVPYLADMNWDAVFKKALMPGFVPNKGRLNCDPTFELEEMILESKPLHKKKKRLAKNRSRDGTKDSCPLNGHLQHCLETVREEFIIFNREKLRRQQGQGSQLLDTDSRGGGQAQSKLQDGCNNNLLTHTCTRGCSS

[16] = molecular target: T6, Serine/threonine-protein kinase 17B (Homo sapiens) (UniProt O94768); test: Inhibition of full length recombinant human DRAK2 using KKRPQRRYSNVF as substrate at 1 uM incubated for 120 mins in presence of [gamma-33P-ATP] by radiometric scintillation assay relative to control; in short: as §3
T6 sequence (whole entry): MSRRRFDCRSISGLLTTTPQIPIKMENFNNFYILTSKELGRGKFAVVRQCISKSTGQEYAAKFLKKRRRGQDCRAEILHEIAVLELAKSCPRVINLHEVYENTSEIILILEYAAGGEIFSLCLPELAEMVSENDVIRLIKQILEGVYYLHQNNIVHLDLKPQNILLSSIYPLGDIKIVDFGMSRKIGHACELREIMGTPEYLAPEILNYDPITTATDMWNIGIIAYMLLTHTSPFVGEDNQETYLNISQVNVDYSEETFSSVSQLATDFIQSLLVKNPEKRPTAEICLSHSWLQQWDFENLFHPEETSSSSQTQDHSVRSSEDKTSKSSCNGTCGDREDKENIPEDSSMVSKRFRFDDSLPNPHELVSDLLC

T1 sequence (P07333 whole entry): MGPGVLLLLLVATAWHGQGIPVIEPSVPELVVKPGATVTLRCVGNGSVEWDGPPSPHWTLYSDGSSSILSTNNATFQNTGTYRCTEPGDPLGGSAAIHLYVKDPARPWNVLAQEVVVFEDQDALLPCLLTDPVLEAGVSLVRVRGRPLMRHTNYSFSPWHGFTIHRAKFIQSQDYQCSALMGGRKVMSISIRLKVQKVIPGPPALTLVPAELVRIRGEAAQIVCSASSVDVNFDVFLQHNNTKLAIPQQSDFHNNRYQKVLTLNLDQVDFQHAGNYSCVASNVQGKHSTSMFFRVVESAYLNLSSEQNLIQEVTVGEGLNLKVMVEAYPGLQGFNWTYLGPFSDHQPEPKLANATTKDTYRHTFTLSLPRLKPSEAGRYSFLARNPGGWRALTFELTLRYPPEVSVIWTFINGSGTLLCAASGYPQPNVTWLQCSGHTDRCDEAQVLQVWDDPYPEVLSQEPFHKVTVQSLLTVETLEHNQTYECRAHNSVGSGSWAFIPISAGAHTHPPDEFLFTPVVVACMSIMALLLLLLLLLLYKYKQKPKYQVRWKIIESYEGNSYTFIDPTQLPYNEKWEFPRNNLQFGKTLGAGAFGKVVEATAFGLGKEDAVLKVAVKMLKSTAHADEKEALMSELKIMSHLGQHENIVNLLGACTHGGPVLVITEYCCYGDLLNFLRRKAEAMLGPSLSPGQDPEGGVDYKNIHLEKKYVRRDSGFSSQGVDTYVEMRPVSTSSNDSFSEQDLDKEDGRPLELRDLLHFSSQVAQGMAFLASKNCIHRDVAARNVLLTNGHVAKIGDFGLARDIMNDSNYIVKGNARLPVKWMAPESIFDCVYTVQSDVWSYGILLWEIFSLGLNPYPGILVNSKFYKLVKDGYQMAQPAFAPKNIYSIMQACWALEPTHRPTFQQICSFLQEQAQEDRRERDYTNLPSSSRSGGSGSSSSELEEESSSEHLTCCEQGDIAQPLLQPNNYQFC

Row | Structure (SMILES) | IC50 [1] [µM] | IC50 [2] [µM] | IC50 [3] [µM] | IC50 [4] [µM] | IC50 [5] [µM] | IC50 [6] [µM] | IC50 [7] [µM] | IC50 [8] [µM] | IC50 [9] [µM] | IC50 [10] [µM] | Kinetic solubility [11] [µM] | Peff [12] | % control [13] [%] | IC50 [14] [µM] | IC50 [15] [µM] | Kinetic_solubility [11] [µM] | % control [16] [%]
1 | NS(=O)(=O)c1ccc(CNc2ccnc(Nc3cccc(CN4CCOCC4)c3)n2)cc1 | 0.091 | > 10 | > 10 | > 10 | > 10 | 0.276 | 2.74 | > 10 | 5.06 | > 10 | 176 | 4.56 10^-7 cm/s | 54 |  |  |  | 
2 | Cc1nn(CC(F)(F)F)cc1Nc1nccc(NCCCNC(=O)C2CCC2)n1 |  | > 10 | > 10 | > 10 | > 10 |  |  |  |  |  |  | 2.39 10^-6 cm/s |  | 2.87 | > 10 | 174.6 | 60
